# According to ChEMBL document CHEMBL5046298, “SAR of Novel 3-Arylisoquinolinones: meta-Substitution on the Aryl Ring Dramatically Enhances Antiproliferative Activity through Binding to Microtubules” (J Med Chem, 2022):
# Calls of active or inactive are those of the source. The rule behind the calls is not given here.
# What was measured:
# [1] = target: T1, Tubulin (Homo sapiens) (UniProt P68371+Q9H4B7+P0DPH7+P68366+Q13509+Q71U36+P04350+Q3ZCM7+P07437+P68363+Q9BQE3+Q6PEY2+Q13885+Q9BVA1+Q9BUF5); assay: Inhibition of tubulin (unknown origin) polymerization assessed as reduction in microtubule formation by measuring reduction in absorbance at 10 uM measured every minute for 1 hr in presence of GTP by microplate reader analysis; format: protein-complex assay
# Summary of the method: (§1)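 Cell-free turbidity assay: purified bovine tubulin diluted to 60 μM in polymerization buffer with 1 mM GTP, mixed on ice with DMSO or test agent (final 5, 10, 20 μM). […] A350 read every 1 min for 60 min at 37 °C; ΔA calculated relative to time zero.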
# [2] = test system: HUVEC; assay: Antivascular activity against HUVEC cells assessed as inhibition of capillary like tube formation at 25 uM incubated for 16 hrs by matrigel based bright field microscopic analysis; format: functional, cell-based; details: Homo sapiens
# Summary of the method: (§2)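 Tube formation: HUVECs (25×10^3 per well) plated onto gelled Matrigel together with DMSO or test agent (0.5, 1, 2 μM or 25 μM). After 16 h, tube networks were examined by bright-field microscopy at 4×. Three independent experiments.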
# [3] = target: T2, Ribosyldihydronicotinamide dehydrogenase [quinone] (Homo sapiens) (UniProt P16083); assay: Inhibition of human recombinant NQO2 at upto 100 uM; details: dose microM <=100
# T2 sequence (whole entry): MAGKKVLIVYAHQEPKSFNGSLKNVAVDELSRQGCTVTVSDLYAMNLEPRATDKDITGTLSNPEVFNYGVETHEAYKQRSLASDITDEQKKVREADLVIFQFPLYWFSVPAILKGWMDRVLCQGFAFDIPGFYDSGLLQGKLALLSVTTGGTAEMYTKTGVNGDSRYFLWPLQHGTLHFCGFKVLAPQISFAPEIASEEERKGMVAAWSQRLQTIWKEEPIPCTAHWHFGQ
# [4] = test system: HUVEC; assay: Disruption of preestablished capillary like tubes in HUVEC cells at 25 uM incubated for 16 hrs by matrigel based bright field microscopic analysis; format: functional, cell-based; details: Homo sapiens
# [5] = test system: HepG2; assay: Induction of reversible mitotic arrest in human HepG2 cells assessed as increase in cell population in sub-G0/G1 phase at 2 to 5 uM treated for 24 hrs followed by replacement with fresh medium without compound and further incubated for 24 hrs by PI staining based flow cytometry; format: functional; details: dose 2-5 µM
# Summary of the method: (§3)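 HepG2 cells (5×10^5 per dish) treated 24 h, then medium replaced with compound-free medium for a further 24 h. Cells then ethanol-fixed and stained with PI/RNase A for 30 min at 37 °C. 10 000 cells analyzed by flow cytometry; phase percentages by Watson model. Compared with control by one-way ANOVA/Dunnett's.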
# [6] = test system: HepG2; assay: Induction of cell cycle arrest in human HepG2 cells assessed as increase in sub-G0/G1 cell population at 2 uM measured after 24 hrs by PI staining based flow cytometry; format: functional
# [7] = test system: HUVEC; assay: Disruption of preestablished capillary like tubes in HUVEC cells assessed as rounded and retracted cells at 0.5 to 1 uM incubated for 16 hrs by matrigel based inverted microscopy; details: Homo sapiens, dose 0.5-1 µM
# [8] = test system: HUVEC; assay: Disruption of preestablished capillary like tubes in HUVEC cells incubated for 16 hrs by matrigel based bright field microscopic analysis; format: functional, cell-based; details: Homo sapiens, dose 0.5-10 µM
# [9] = test system: SNU-423; assay: Induction of apoptosis in human SNU-423 cells assessed as early apoptotic cells at 0.5 uM incubated for 24 hrs by Annexin V- APC/PI staining based flow cytometry (reference value: 0.94 %); format: functional
# [10] = test system: HepG2; assay: Induction of reversible mitotic arrest in human HepG2 cells assessed as restoration of cell population in G0/G1 phase at 2 to 5 uM treated for 24 hrs followed by replacement with fresh medium without compound and further incubated for 24 hrs by PI staining based flow cytometry; format: functional; details: dose 2-5 µM; summary of the method: as §3
# [11] = test system: HepG2; assay: Cytotoxicity against human HepG2 cells assessed as inhibition of colony formation at 0.5 to 1 uM incubated for 14 days by methylene blue staining based clonogenic assay; format: functional, cell-based; details: dose 0.5-1 µM, time 14.0 day
# Summary of the method: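 Clonogenic survival: HepG2 seeded as single cells at 1000/well and left 10-12 h to adhere. Treated with DMSO or a concentration range for 14 days, with compound added once. Colonies fixed in 70% ethanol, stained with 0.5% methylene blue, and colonies of ≥50 cells counted. Surviving fraction = treated CFE/control CFE. Three independent experiments.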
# [12] = test system: HUVEC; assay: Cytotoxicity against HUVEC cells assessed as reduction in cell proliferation at upto 10 uM incubated for 24 hrs by Sulforhodamine B assay; format: toxicity, cell-based; details: human
# Summary of the method: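 HUVECs plated without Matrigel at 4000 cells/well, allowed to attach overnight, then exposed to a concentration range for 24 h. Growth read by SRB: TCA fixation, 0.4% SRB dye, OD at 510 nm, expressed as % of DMSO control. Mean ± SEM of three independent experiments.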
# [13] = test system: HUVEC; assay: Disruption of preestablished capillary like tubes in HUVEC cells assessed as decrease in tube junctions at 1 to 2 uM incubated for 16 hrs by matrigel based bright field microscopic analysis; format: functional, cell-based; details: Homo sapiens, dose 1-2 µM
# [14] = Antiproliferative activity against human THLE-3 cells assessed as inhibition of cell proliferation incubated for 24 hrs followed by 72 hrs of compound-free incubation by Sulforhodamine B assay; format: toxicity, cell-based
# Summary of the method: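 SRB growth assay: cells seeded overnight (HepG2 3000, SNU423 2000, MDA-MB-231 1500, MCF-7 2500, A549 1000, HCT116 1000, THLE-3 4000 cells/well), then exposed to a concentration range for 96 h, or 24 h followed by 72 h drug-free. DMSO ≤0.3%. TCA fixation, 0.4% SRB staining, OD at 510 nm. Growth % = OD test/OD control ×100. IC50 from four-parameter fit; at least three independent experiments.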
# [15] = test system: HepG2; assay: Induction of reversible mitotic arrest in human HepG2 cells assessed as restoration of cell population in S phase at 2 to 5 uM treated for 24 hrs followed by replacement with fresh medium without compound and further incubated for 24 hrs by PI staining based flow cytometry; format: functional; details: dose 2-5 µM; summary of the method: as §3
# [16] = test system: SNU-423; assay: Induction of apoptosis in human SNU-423 cells assessed as viable cells at 0.5 uM incubated for 24 hrs by Annexin V-APC/PI staining based flow cytometry (reference value: 92.7 %); format: functional; details: read-out: Activity
# [17] = test system: SNU-423; assay: Induction of apoptosis in human SNU-423 cells assessed as necrotic cells at 1 uM incubated for 24 hrs by Annexin V-APC/PI staining based flow cytometry (reference value: 5.74 %); format: functional
# [18] = test system: HUVEC; assay: Induction of actin disruption in HUVEC cells assessed as thicker and brighter actin fibers at 0.5 to 1 uM incubated for 24 hrs by phalloidin-Atto 488 staining based inverted microscopy; format: cell-based; details: Homo sapiens, dose 0.5-1 µM
# Summary of the method: (§4)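 HUVECs (2×10^4) adhered overnight on glass slides, no Matrigel. Treated 24 h with 0.5 or 1 μM; colchicine 0.1 μM as positive control. Fixed in 10% formalin, permeabilized with Triton X-100, blocked. Stained with anti-α-tubulin plus Cy5 secondary, phalloidin-Atto 488 for F-actin, and DAPI. Imaged by inverted fluorescence microscopy at 63×. Three independent experiments.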
# [19] = test system: SNU-423; assay: Induction of apoptosis in human SNU-423 cells assessed as early apoptotic cells at 1 uM incubated for 24 hrs by Annexin V-APC/PI staining based flow cytometry (reference value: 0.94 %); format: functional
# [20] = test system: SNU-423; assay: Induction of apoptosis in human SNU-423 cells assessed as late apoptotic cells at 0.5 uM incubated for 24 hrs by Annexin V-APC/PI staining based flow cytometry (reference value: 0.83 %); format: functional
# [21] = target: T1, Tubulin (Homo sapiens); assay: Inhibition of tubulin (unknown origin) polymerization assessed as reduction in microtubule formation by measuring reduction in absorbance measured every minute for 1 hr in presence of GTP by microplate reader analysis; format: protein-complex assay; details: dose 5-20 µM; summary of the method: as §1
# [22] = test system: SNU-423; assay: Induction of apoptosis in human SNU-423 cells assessed as viable cells at 1 uM incubated for 24 hrs by Annexin V-APC/PI staining based flow cytometry (reference value: 92.7 %); format: functional; details: read-out: Activity
# [23] = test system: HUVEC; assay: Disruption of preestablished capillary like tubes in HUVEC cells assessed as formation of short distorted tubes at 1 to 2 uM incubated for 16 hrs by matrigel based bright field microscopic analysis; format: functional, cell-based; details: Homo sapiens, dose 1-2 µM
# [24] = target: T1, Tubulin (Homo sapiens); assay: Induction of microtubule disruption in HUVEC cells assessed as shortened microtubules with outer blebbing filled with tubulin at 0.5 to 1 uM incubated for 24 hrs by immunofluorescence based inverted microscopy; format: cell-based; details: dose 0.5-1 µM; summary of the method: as §4
# [25] = test system: HepG2; assay: Induction of cell cycle arrest in human HepG2 cells assessed as decrease in cell proportion at G0/G1 phase at 25 uM measured after 24 hrs by PI staining based flow cytometry; format: functional
# [26] = test system: HepG2; assay: Induction of reversible mitotic arrest in human HepG2 cells assessed as restoration of cell population in G2/M phase at 2 to 5 uM treated for 24 hrs followed by replacement with fresh medium without compound and further incubated for 24 hrs by PI staining based flow cytometry; format: functional; details: dose 2-5 µM; summary of the method: as §3
# [27] = test system: HUVEC; assay: Antivascular activity against HUVEC cells assessed as inhibition of capillary like tube formation incubated for 16 hrs by matrigel based bright field microscopic analysis; format: functional, cell-based; details: Homo sapiens, dose 2.0 µM; summary of the method: as §2
structure (smiles),measurement,setting,value
COC(=O)Nc1nc2cc(C(=O)c3cccs3)ccc2[nH]1,inhibition,[1],Active
CC(=O)O[C@H]1C(=O)[C@@]2(C)[C@H]([C@H](OC(=O)c3ccccc3)[C@]3(O)C[C@H](OC(=O)[C@H](O)[C@@H](NC(=O)c4ccccc4)c4ccccc4)C(C)=C1C3(C)C)[C@]1(OC(C)=O)CO[C@@H]1C[C@@H]2O,inhibition,[1],inactive
O=c1[nH]c(-c2ccc(F)cc2)cc2cc(F)ccc12,Activity,[2],inactive
same,inhibition,[3],inactive
same,Activity,[4],inactive
O=c1[nH]c(-c2cccc(F)c2)cc2cc(F)ccc12,Activity,[5],Active
same,Activity,[6],Active
same,Activity,[7],Active
same,Activity,[8],Dose-Dependent Effect
same,Activity,[9],5.95%
same,Activity,[10],Active
same,inhibition,[3],inactive
same,inhibition,[11],Active
same,Activity,[12],Non-Toxic
same,Activity,[13],Active
same,IC50 at 24 h,[14],> 25 µM
same,Activity,[15],Active
same,viability at 0.5 µM,[16],76%
same,Activity,[17],12.1%
same,Activity,[18],Active
same,Activity,[19],15.1%
same,Activity,[20],6.47%
same,inhibition,[21],Active
same,viability at 1 µM,[22],60.4%
same,Activity,[23],Active
same,Activity,[24],Active
same,Activity,[25],Active
same,Activity,[26],Active
same,Activity,[27],Dose-Dependent Effect
COc1ccc(-c2cc3cc(F)ccc3c(=O)[nH]2)cc1,inhibition,[3],inactive
